This is a sample that favours compounds with a hit; in the whole collection about 3.2% have one here.
MLL AF4-AF9 inh – inhibitors of human MLL-AF4/AF9 interaction; P42568; AlphaScreen, biotin-AF4 peptide binding to FLAG-AF9; inhibition, % at 10 µM; 350,000 compounds, 0.47% hits;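 active = every replicate reaching a set inhibition limit, whatever the replicate mean, cut at about 25% in these data; inconclusive = mean inhibition reaches that limit but some replicates miss it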
Target sequence (P42568 whole entry, looked up): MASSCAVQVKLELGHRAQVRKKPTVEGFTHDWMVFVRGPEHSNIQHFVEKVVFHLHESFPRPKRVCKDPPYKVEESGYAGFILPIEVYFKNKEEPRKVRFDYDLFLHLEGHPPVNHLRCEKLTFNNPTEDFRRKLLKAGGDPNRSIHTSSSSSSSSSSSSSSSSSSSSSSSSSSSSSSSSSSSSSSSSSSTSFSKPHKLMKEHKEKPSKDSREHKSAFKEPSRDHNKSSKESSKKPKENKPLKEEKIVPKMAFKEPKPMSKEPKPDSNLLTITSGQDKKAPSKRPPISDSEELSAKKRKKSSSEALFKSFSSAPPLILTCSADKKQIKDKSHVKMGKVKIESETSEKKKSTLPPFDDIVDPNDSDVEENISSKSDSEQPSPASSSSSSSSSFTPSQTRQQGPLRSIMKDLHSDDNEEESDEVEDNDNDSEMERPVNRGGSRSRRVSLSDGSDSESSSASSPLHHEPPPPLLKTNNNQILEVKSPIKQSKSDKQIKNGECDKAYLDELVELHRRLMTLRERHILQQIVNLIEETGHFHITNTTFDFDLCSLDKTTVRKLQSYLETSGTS
Cneo AK release – Cryptococcus neoformans lysis via adenylate kinase release | C. neoformans lysis, adenylate kinase release luminescence, 4 h; normalised: neutral wells 0, clomiphene wells 100 | lysis activity, % at 15 µM | 360,000 compounds, 0.2% hits;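 active = mean lysis activity across replicates of at least 80%, whatever share of replicates individually reach that level; inactive = mean lysis activity below 80%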
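Material: C. neoformans cells | Amount: Yeast cell density of 5 × 10^6 cells/mL | Medium: Fresh YPD growth medium | Dosing: Single dose | Times: Static 4 h at 37 °C with compound, 1 h detection | Detection: AK luminescence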
Ecoli rRNA inh – inhibits bacterial ribosomal RNA function over humanized ribosomes; AID 720706; 350,000 compounds, 1.6% hits; GFP signal change (wild-type ribosome), % (no concentration beside the values); E. coli WT GFP vs humanized-ribosome RFP mutants, fluorescence, 24 h; active compounds read low; DMSO median 0, no signal -100;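 active = significant combined selectivity score with lowered wild-type GFP, culture density cut under 30%, mutant RFP and density less affected; inactive = any of these conditions unmet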
S100A4 MyoIIA – inhibitors of human S100A4 binding to myosin IIA peptide. P26447. S100A4/TAMRA-MyoIIA peptide fluorescence polarization. inhibition, % at 10.7 µM. 360,000 compounds, 0.14% hits. AID 652163;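 active = mean inhibition of at least 70% across replicates, with every replicate also reaching that level; inconclusive = mean inhibition reaches 70% but some replicates fall short; inactive = mean inhibition below 70%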
Target sequence (P26447 whole entry, looked up): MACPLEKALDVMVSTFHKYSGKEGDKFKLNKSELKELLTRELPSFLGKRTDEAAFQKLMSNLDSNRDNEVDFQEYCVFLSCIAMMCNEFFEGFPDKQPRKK
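System – human S100A4 monomer protein, biochemical binding assay · Buffer or medium – Calcium-containing HEPES buffer, pH 7.2 · Timing – 5 min between mix addition and reading · Also added – TAMRA-labelled myosin IIA heavy-chain peptide probe, 5 nM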
PfHsp90 set2 – growth inhibition of yeast expressing Plasmodium Hsp90 | S. cerevisiae expressing PfHsp90, BacTiter-Glo ATP, 48 h; yeast lacking PDR1 and PDR3 efflux regulators | inhibition, % at 9.4 µM | 310,000 compounds, 0.32% hits | AID 504621;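 active = every replicate shows inhibition above about 80%, whatever the replicate mean, limit read from the data; inconclusive = mean inhibition reaches the set limit but some replicate falls short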
DENV2 CPE rescue – DENV2-induced cell death inhibition | CPE inhibition, % at 9.99 µM | 350,000 compounds, 1.7% hits | DENV2-infected cells, cytopathic effect rescue, plate reader | AID 651640; in the data active = CPE inhibition above about 20%, passing the limit was not always enough; inconclusive = no clear call, values can overlap the other calls; tested in BHK-21 cells
AID977621 – growth inhibition of wild-type GFP E. coli, dose response, H69 mutant RFP, cherry-pick. E. coli wild-type GFP strain growth, fluorescence, 24 h. 1,900 tested, under 10 active. AID 977621. activity change, negative = inhibition at 50 µM. shares compounds with Ecoli rRNA inh;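 active = Wild-type ribosome reporter drop at least double the humanized mutant ribosome reporter drop, growth loss under a set limit; inconclusive = no clear call, values can overlap the other calls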;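 also: wild-type GFP and H69 mutant RFP strains grown together 50/50 in each well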
AID977628 – E. coli growth inhibition, wild-type GFP versus h24 humanized RFP strain, dose response, h24 mutant RFP vs wild-type GFP, cherry-pick; shares compounds with Ecoli rRNA inh; E. coli WT GFP strain growth, fluorescence, 24 h; activity change, negative = inhibition at 50 µM; 1,900 tested, under 10 active; AID 977628;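 active = compound lowering the normal-ribosome reporter at least twice as much as the humanized-ribosome reporter, growth loss under a set limit; inconclusive = no clear call, values can overlap the other calls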;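 also: wild-type GFP and h24 humanized RFP strains co-cultured 1 to 1 per well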
Numbers stand for hits; ! = not confirmed by another sample.

For Nc1nc(-c2cc(-c3ccccc3)no2)cs1 the results were MLL AF4-AF9 inh inactive, Cneo AK release inactive, Ecoli rRNA inh -19.0, S100A4 MyoIIA inactive, PfHsp90 set2 inactive, DENV2 CPE rescue inconclusive, AID977621 inactive and AID977628 inconclusive.
For COc1ccccc1N(CC(=O)Nc1ccc2c(c1)OCO2)S(=O)(=O)c1ccccc1 the results were Cneo AK release inactive.
Clc1ccc2nc(CN3CCCc4ccccc43)cn2c1 was read as MLL AF4-AF9 inh inactive, Cneo AK release inactive, Ecoli rRNA inh -20!, S100A4 MyoIIA inactive, PfHsp90 set2 inactive, DENV2 CPE rescue inactive and AID977621 inactive.
For O=C(CSc1nc2ccccc2n1S(=O)(=O)c1cccc([N+](=O)[O-])c1)NCCc1ccccc1 the results were MLL AF4-AF9 inh inactive, Ecoli rRNA inh -33, S100A4 MyoIIA inactive, PfHsp90 set2 inactive, DENV2 CPE rescue inactive, AID977621 inactive and AID977628 inactive.
Screening COc1ccc2c3c(n(C)c2c1)[C@@H](CO)N(C)CC31CN(C(=O)C2CCC2)C1 returned MLL AF4-AF9 inh inactive, Ecoli rRNA inh inactive, S100A4 MyoIIA inactive and DENV2 CPE rescue inactive.
For Cc1ccc2oc(=O)n(CCCOc3ccccc3C)c2c1 the results were MLL AF4-AF9 inh inactive, Ecoli rRNA inh -19, S100A4 MyoIIA inactive, PfHsp90 set2 inactive, DENV2 CPE rescue inactive, AID977621 inactive and AID977628 inconclusive.
For COc1ccc(NC(=O)N(C)C[C@@H]2Oc3c(NS(=O)(=O)c4ccc(OC)cc4)cccc3C(=O)N([C@@H](C)CO)C[C@H]2C)cc1 the results were MLL AF4-AF9 inh inactive, Cneo AK release inactive, Ecoli rRNA inh inactive, S100A4 MyoIIA inactive and DENV2 CPE rescue inactive.
For Cc1cccc(NC(=O)c2c(C)nn(-c3ccccc3)c2Cl)c1 the results were MLL AF4-AF9 inh inactive, Ecoli rRNA inh -35.5, S100A4 MyoIIA inactive, PfHsp90 set2 inactive, DENV2 CPE rescue inactive, AID977621 inactive and AID977628 inactive.
Screening Cc1ccc(N2C(=O)NC(NS(=O)(=O)c3ccccc3)(C(F)(F)F)C2=O)cc1C (stereo not drawn) returned MLL AF4-AF9 inh inactive, Cneo AK release inactive, Ecoli rRNA inh -17, S100A4 MyoIIA inactive, PfHsp90 set2 inactive and AID977621 inactive.
Screening COc1cc(OC)c(NS(=O)(=O)c2cccc(C(=O)OCC(=O)NCC3CCCO3)c2)cc1Cl (stereo not drawn) returned MLL AF4-AF9 inh inactive, Cneo AK release inactive, Ecoli rRNA inh -23, S100A4 MyoIIA inactive, DENV2 CPE rescue inactive, AID977621 inactive and AID977628 inactive.
CO[C@@H]1CN(C)C(=O)c2ccc(NC(=O)C3CCC3)cc2OC[C@@H](C)N(S(=O)(=O)c2ccc(Cl)cc2)C[C@H]1C was read as MLL AF4-AF9 inh inactive, Cneo AK release inactive, Ecoli rRNA inh inactive, S100A4 MyoIIA inactive and DENV2 CPE rescue inactive.
`CCc1ccc2[nH]c(C(=O)Nc3ccc4c(c3)OCO4)cc2c1` gave MLL AF4-AF9 inh inconclusive, Ecoli rRNA inh -26, S100A4 MyoIIA inactive, PfHsp90 set2 inactive, DENV2 CPE rescue inactive, AID977621 inactive and AID977628 inconclusive.
`C[C@H]1CN([C@@H](C)CO)C(=O)Cc2cc(NS(C)(=O)=O)ccc2O[C@H]1CN(C)S(C)(=O)=O` gave MLL AF4-AF9 inh inactive, Cneo AK release inactive, Ecoli rRNA inh inactive, S100A4 MyoIIA inactive and DENV2 CPE rescue inactive.
Screening COc1ccc2c(c1)c(C(C)=O)c(C)n2CCc1ccc(OC)c(OC)c1 returned MLL AF4-AF9 inh inactive, Cneo AK release inactive, Ecoli rRNA inh -32.6, S100A4 MyoIIA inactive, PfHsp90 set2 inactive, DENV2 CPE rescue inactive and AID977621 inactive.
Screening C[C@H](CO)N1C[C@H](C)[C@H](CN(C)C(=O)Nc2ccc3c(c2)OCO3)Oc2ccc(NC(=O)Nc3ccc4c(c3)OCO4)cc2CC1=O returned Ecoli rRNA inh inactive.
Screening O=C(Nc1ccc2c(c1)OCCO2)C1C(c2ccccc2)=Nc2ccccc2N1C(=O)c1cccnc1 (stereo not drawn) returned MLL AF4-AF9 inh inactive, Ecoli rRNA inh -8.2, S100A4 MyoIIA inactive, DENV2 CPE rescue inactive, AID977621 inactive and AID977628 inconclusive.
CC(=O)Nc1cccc(NC(=O)CCN2C(=O)c3ccccc3S2(=O)=O)c1 was read as MLL AF4-AF9 inh inactive, Cneo AK release inactive, Ecoli rRNA inh -14.5, S100A4 MyoIIA inactive, DENV2 CPE rescue inactive, AID977621 inconclusive and AID977628 inactive.
Oc1ccc(Br)cc1CNc1cccc2cccnc12 was read as MLL AF4-AF9 inh inactive, Cneo AK release inactive, Ecoli rRNA inh inactive, S100A4 MyoIIA inactive, PfHsp90 set2 inactive and DENV2 CPE rescue inactive.
COC(=O)[C@]12CCCCC=C1N(Cc1ccco1)C(=O)[C@H](CC(=O)N1CCC(c3ccccc3)CC1)C2 was read as MLL AF4-AF9 inh inactive, Ecoli rRNA inh inactive, S100A4 MyoIIA inactive and DENV2 CPE rescue inactive.
`CC[C@]12c3[nH]c4ccccc4c3CCN1C(=O)C(CC(=O)NCCc1ccccn1)C[C@@H]2C(=O)N1CCN(C(=O)c2ccco2)CC1` (stereo partly drawn) gave MLL AF4-AF9 inh inactive, Cneo AK release inactive, Ecoli rRNA inh inactive, S100A4 MyoIIA inactive, PfHsp90 set2 inactive and DENV2 CPE rescue inactive.
For CO[C@@H]1CN(C)C(=O)c2ccc(NC(=O)Nc3c(C)noc3C)cc2OC[C@H](C)NC[C@@H]1C the results were MLL AF4-AF9 inh inactive, Cneo AK release inactive, Ecoli rRNA inh inactive, S100A4 MyoIIA inactive and DENV2 CPE rescue inactive.
Screening CN(C)CCCN(C(=O)COc1ccc(Cl)cc1)c1nc2ccc(F)cc2s1 returned MLL AF4-AF9 inh inactive, Cneo AK release inactive, Ecoli rRNA inh -23.4, S100A4 MyoIIA inactive, PfHsp90 set2 inactive, DENV2 CPE rescue inactive, AID977621 inactive and AID977628 inactive.
`O=C(Nc1cc(F)ccc1F)N1CCCCN2[C@@H](CO)[C@H](c3ccc(-c4ccncc4)cc3)[C@@H]2C1` gave MLL AF4-AF9 inh inactive, Cneo AK release inactive, Ecoli rRNA inh -19, S100A4 MyoIIA inactive, DENV2 CPE rescue inactive and AID977621 inactive.
For Cc1ccc(Cl)cc1N1CCN(C(c2cccnc2)c2nnnn2C2CCCCC2)CC1 (stereo not drawn) the results were Cneo AK release inactive and PfHsp90 set2 inactive.

Source: PubChem BioAssay (Broad Institute)
